Assay [1] has as its target T1, Polyunsaturated fatty acid 5-lipoxygenase (Homo sapiens, UniProt P09917).
T1 sequence (P09917 whole entry): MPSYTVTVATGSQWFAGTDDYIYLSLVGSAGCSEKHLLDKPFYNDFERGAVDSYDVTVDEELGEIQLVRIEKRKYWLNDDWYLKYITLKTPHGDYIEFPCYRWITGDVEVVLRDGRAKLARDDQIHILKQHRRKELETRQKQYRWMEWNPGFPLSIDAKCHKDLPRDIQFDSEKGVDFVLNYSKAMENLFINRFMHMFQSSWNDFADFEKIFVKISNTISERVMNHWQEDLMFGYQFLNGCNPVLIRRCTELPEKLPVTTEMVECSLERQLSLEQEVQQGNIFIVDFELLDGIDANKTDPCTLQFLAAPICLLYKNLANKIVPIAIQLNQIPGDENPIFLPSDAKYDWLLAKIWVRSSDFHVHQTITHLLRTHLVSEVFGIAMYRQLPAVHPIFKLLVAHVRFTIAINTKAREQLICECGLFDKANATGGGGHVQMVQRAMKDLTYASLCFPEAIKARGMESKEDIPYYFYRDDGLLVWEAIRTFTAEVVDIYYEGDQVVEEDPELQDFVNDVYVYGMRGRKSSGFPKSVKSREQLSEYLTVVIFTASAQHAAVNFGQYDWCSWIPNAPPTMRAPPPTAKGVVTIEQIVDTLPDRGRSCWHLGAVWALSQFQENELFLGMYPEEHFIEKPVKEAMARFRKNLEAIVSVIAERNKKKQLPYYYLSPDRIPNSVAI
Briefly: Inhibition of recombinant 5-lipoxygenase expressed in Escherichia coli BL21 using arachidonic acid as substrate incubated for 15 mins prior to substrate addition measured after 10 mins by HPLC analysis. A digest of the protocol:
(§1)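 Compounds were first tested at 30 μM, and IC50 values were determined only for those giving at least 50% inhibition. The 5-LO assay was cell-free with HPLC read-out, and the sEH assay used a fluorescence read-out.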

The target of assay [2] is T2, Bifunctional epoxide hydrolase 2 (Homo sapiens, UniProt P34913).
T2 sequence (P34913 whole entry): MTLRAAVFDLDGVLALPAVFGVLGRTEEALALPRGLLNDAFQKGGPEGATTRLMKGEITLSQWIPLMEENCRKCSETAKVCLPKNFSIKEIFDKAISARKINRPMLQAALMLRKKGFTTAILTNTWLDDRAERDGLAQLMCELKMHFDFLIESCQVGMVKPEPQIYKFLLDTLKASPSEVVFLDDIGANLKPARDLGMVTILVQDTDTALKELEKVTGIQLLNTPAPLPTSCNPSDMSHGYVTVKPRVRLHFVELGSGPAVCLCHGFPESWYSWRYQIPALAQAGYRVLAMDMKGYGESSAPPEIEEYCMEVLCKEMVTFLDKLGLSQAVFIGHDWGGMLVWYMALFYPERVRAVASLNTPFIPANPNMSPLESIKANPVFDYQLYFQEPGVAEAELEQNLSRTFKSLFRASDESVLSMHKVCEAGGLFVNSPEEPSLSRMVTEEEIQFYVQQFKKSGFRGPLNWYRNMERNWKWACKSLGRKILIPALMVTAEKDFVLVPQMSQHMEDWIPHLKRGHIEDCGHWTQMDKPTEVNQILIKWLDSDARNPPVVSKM
Briefly: (§2) Inhibition of soluble epoxide hydrolase using (3-Phenyl-oxiranyl)-acetic acid cyano-(6-methoxy-naphthalen-2-yl)-methyl ester) as substrate incubated for 15 mins prior to substrate addition measured every min for 15 mins by fluorometry. A digest of the protocol: as §1

The target of assay [3] is T3, Bifunctional epoxide hydrolase 2 (Homo sapiens) (UniProt P34913).
T3 sequence (whole entry): T2 sequence (P34913 whole entry)
Described as §2. Put shortly:
as §1

As usually defined, the pIC50 is the IC50 on a negative log10 scale, so that one unit is a factor of ten.

pIC50: −log10 of the molar value. Calls of active or inactive are those of the source. The calls are words filed in the database; no cut-off is given here.

For the molecule `CC(C)CC(=O)Nc1nc2c(s1)CCc1ccccc1-2`, in assay [1], the pIC50 was 4.80.
As for `COc1ccc(CC(=O)Nc2ccc(C)cc2)cc1OC`, the pIC50 in assay [2] is 4.68.
On to `CN(C)c1ccc(-n2nc3ccc4ccccc4c3n2)cc1`, for which the pIC50 in assay [1] is 5.66.
As for `COc1ccc(-c2nc3cc(C)ccc3o2)cc1OC`, in assay [1], the pIC50 is 5.57. In assay [3], the inhibition entry is “inactive”.
As to `Cn1nnc2cc(NC(=O)NCCC3=CCCCC3)ccc21`, the pIC50 in assay [2] is 6.33.
With `COc1ccc(/C=N/Nc2nc3ccccc3[nH]2)cc1OC`, the pIC50 in assay [1] was 5.09.
In the case of `COc1cccc(CNc2nc3ccccc3n2C)c1O`, the pIC50 in assay [1] was 5.12. For the same molecule, in assay [3], the inhibition result is “inactive”.
Turning to `COc1ccc(-c2nc3cc(C)ccc3[nH]2)cc1OC`, the pIC50 is 4.44 in assay [1] and 5.46 in assay [2].
In assay [2], `COc1ccc(NC(=O)c2cccc(-n3cnnn3)c2)cc1` showed a pIC50 of 5.80.

(Values after ChEMBL document CHEMBL2034900, “Dual-target virtual screening by pharmacophore elucidation and molecular shape filtering” (ACS Med Chem Lett, 2012).)
